The values that follow come from ChEMBL document CHEMBL3865847, “The synthesis and biological evaluation of alkyl and benzyl naphthyridinium analogs of eupolauridine as potential antimicrobial and cytotoxic agents” (Bioorg Med Chem, 2016).

One data set concerns Cryptococcus neoformans. Nature of the data set: Antimicrobial activity against Cryptococcus neoformans ATCC 52657. In kind it is functional. Summed up: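 Grown in mycophil broth 72 h, hemocytometer-counted, diluted to 200,000 CFU/mL. Exposed to diluted samples in 96-well plates, maximum final 50 µg/mL (DMSO up to 2.5%), incubated 30 °C. A630 readout. MIC is the lowest concentration inhibiting 80% of growth versus controls; IC50 read from concentration versus % growth graphs.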

A further data set relates to Candida albicans. Nature of the data set: Antimicrobial activity against Candida albicans B311. In kind it is functional. Summed up:
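Cultured in Sabouraud dextrose broth 24 h, counted by hemocytometer, diluted to 10,000 CFU/mL. Added to serially diluted samples in 96-well plates, top final concentration 50 µg/mL (≤2.5% DMSO), incubated 37 °C. Growth by A630. MIC is the lowest concentration giving 80% inhibition against controls; IC50 from concentration versus % growth plots.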

The next data set concerns Aspergillus fumigatus. Nature of the data set: Antimicrobial activity against Aspergillus fumigatus ATCC 26934. In kind it is functional. Summed up: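 Aspergillus fumigatus spores released by scraping a slant, used on assay day, in mycophil broth. Broth microdilution in 96-well plates, highest final DMSO 2.5%, incubated at 30 °C. Growth read as absorbance at 630 nm versus controls. MIC is the lowest tested concentration giving 80% growth inhibition; IC50 (50% inhibition) comes from concentration versus % growth plots.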

The subject of data set [1] is Staphylococcus aureus. Nature of the data set: Antimicrobial activity against methicillin-resistant Staphylococcus aureus. In kind it is functional. Summed up: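 MRSA precultured 24 h, diluted 1:50 in broth, added to serially diluted samples in 96-well plates (highest final DMSO 2.5%), incubated at 37 °C. Growth measured as absorbance at 630 nm versus controls. MIC is the lowest concentration giving 80% inhibition; IC50 (50% inhibition) is read from concentration versus % growth plots.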

The nature of data set [2]: Cytotoxicity against human SK-MEL cells assessed as cell growth inhibition after 48 hrs by neutral red dye based assay. In kind it is functional. Summed up:
(§1)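 Cells kept in RPMI-1640 with 10% bovine serum and 60 µg/mL amikacin, 37 °C, 5% CO2. Seeded at 25,000 cells/well, left 24 h to adhere. Samples diluted in RPMI added, highest final concentration 10 µg/mL. Growth measured by neutral red uptake after 48 h exposure.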

Data set [3] is described as follows: Inhibition of Candida albicans DNA topoisomerase 1 using pHOT1 as substrate after 30 mins by agarose gel electrophoresis. Put shortly: (§2)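 Relaxation of supercoiled to relaxed DNA by TopoI measured with a commercial TopoI drug kit following kit protocol. IC50 calculated from dose-response curves of % inhibition versus concentration.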
Data set [4] relates to Staphylococcus aureus. Nature of the data set: Antimicrobial activity against Staphylococcus aureus ATCC 6538. In kind it is functional. Summed up: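 Staphylococcus aureus grown 24 h in Eugon broth, diluted 1:50 in broth, added to serially diluted samples in 96-well plates (highest final DMSO 2.5%), incubated at 37 °C. Growth measured at 630 nm versus controls. MIC is the lowest concentration inhibiting 80% of growth; IC50 (50% inhibition) comes from concentration versus % growth plots.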

Data set [5] can be described thus: Selectivity index, ratio of IC50 for human DNA topoisomerase 1 to IC50 for Candida albicans DNA topoisomerase 1.
In a further data set the target is T1, DNA topoisomerase 1 (Homo sapiens, UniProt P11387).
T1 sequence (P11387 whole entry): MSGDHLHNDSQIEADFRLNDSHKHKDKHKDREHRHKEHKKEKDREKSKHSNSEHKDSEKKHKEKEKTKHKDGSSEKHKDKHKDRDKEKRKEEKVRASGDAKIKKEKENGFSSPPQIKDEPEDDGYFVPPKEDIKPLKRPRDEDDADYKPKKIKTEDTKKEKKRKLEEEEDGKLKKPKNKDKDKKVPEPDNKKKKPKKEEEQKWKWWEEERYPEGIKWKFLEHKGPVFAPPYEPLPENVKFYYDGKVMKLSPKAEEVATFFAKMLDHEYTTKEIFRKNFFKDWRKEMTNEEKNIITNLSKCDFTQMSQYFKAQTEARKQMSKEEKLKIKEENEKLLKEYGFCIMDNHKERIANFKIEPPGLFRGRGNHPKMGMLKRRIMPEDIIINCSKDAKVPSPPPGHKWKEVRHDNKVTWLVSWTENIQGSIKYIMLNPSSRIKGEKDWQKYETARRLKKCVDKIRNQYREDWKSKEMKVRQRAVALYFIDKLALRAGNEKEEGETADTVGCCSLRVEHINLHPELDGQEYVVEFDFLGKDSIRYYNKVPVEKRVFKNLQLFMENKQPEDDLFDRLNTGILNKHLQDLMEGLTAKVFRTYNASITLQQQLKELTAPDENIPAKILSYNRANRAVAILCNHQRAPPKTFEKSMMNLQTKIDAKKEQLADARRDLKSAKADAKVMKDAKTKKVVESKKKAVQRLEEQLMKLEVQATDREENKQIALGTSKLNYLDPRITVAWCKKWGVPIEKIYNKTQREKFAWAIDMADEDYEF
Nature of the data set: Inhibition of human DNA topoisomerase 1 using pHOT1 as substrate after 30 mins by agarose gel electrophoresis. Put shortly:
as §2

The nature of data set [6]: Cytotoxicity against African green monkey Vero cells assessed as cell growth inhibition at 10 ug/ml after 48 hrs by neutral red dye based assay. Format: toxicity. The following applies: chlorocebus sabaeus. Put shortly:
as §1

Data set [7] is described as follows: Cytotoxicity against human BT549 cells assessed as cell growth inhibition after 48 hrs by neutral red dye based assay. In kind it is functional. The conditions noted are these: BT-549, 48 h. Put shortly:
as §1

The test system of a further data set is Plasmodium falciparum. Nature of the data set: Antimalarial activity against Plasmodium falciparum D6 infected in RBC after 48 hrs by lactate dehydrogenase assay. In kind it is functional. The conditions noted are these: D6, 48 h. Put shortly:
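Parasites grown in A+ human erythrocytes in RPMI 1640 with 10% A+ human serum, 25 mM HEPES, 27 mM bicarbonate, 60 µg/mL amikacin, 37 °C under 90% N2/5% O2/5% CO2. Infected cells exposed 48 h in microtiter wells, highest concentration 4.8 µg/mL. Growth read by Malstat reagent (parasite LDH) with nitro blue tetrazolium reduction, absorbance 630 nm.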

The test system of data set [8] is Mycobacterium intracellulare. Nature of the data set: Antimicrobial activity against Mycobacterium intracellulare ATCC 23068. Format: functional. Put shortly:
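Mycobacterium grown 72 h in Middlebrook medium with OADC supplement, diluted 1:30 in broth. Incubated at 37 °C with diluted samples in 96-well plates, highest final 50 µg/mL, DMSO at most 2.5%. Absorbance at 630 nm. MIC = lowest concentration with 80% growth inhibition relative to controls; IC50 from concentration versus % growth plots.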

A short description of data set [9]: Cytotoxicity against human SKOV3 cells assessed as cell growth inhibition after 48 hrs by neutral red dye based assay. Format: functional. The conditions noted are these: SK-OV-3, 48 h. Summed up: as §1
A short description of data set [10]: Cytotoxicity against human KB cells assessed as cell growth inhibition after 48 hrs by neutral red dye based assay. In kind it is functional. Summed up: as §1
In another data set the test system is Pseudomonas aeruginosa. Nature of the data set: Antimicrobial activity against Pseudomonas aeruginosa ATCC 15442. In kind it is functional. Put shortly:
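Pseudomonas grown 24 h in trypticase soy broth, diluted 1:50. Combined with diluted samples in 96-well plates, top final concentration 50 µg/mL (≤2.5% DMSO), 37 °C incubation. Growth read at 630 nm. MIC is the lowest tested concentration inhibiting 80% of growth versus controls; IC50 from concentration versus % growth graphs.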

Data set [11] in a line: Cytotoxicity against African green monkey Vero cells assessed as cell growth inhibition after 48 hrs by neutral red dye based assay. In kind it is toxicity, Chlorocebus sabaeus. Summed up: as §1

The structures appear in SMILES notation. ≈ marks a conversion by molar mass, not a printed value. A value given as a limit tells only on which side of the number the result lay.

As usually defined, the MIC80 is the lowest concentration that inhibits either 80% of growth or 80% of the strains tested, depending on the study. As for `C[C@@H]1[C@H](O)[C@@H](C)/C=C/C=C/C=C/C=C/C=C/C=C/C=C/[C@H](O[C@@H]2O[C@H](C)[C@@H](O)[C@H](N)[C@@H]2O)C[C@@H]2O[C@](O)(C[C@@H](O)C[C@@H](O)[C@H](O)CC[C@@H](O)C[C@@H](O)CC(=O)O[C@H]1C)C[C@H](O)[C@H]2C(=O)O` [AMPHOTERICIN B], the figures for the MIC80 against Cryptococcus neoformans, in the data set on Candida albicans and against Aspergillus fumigatus were 0.078 µg/mL (≈ 0.0844 µM), 0.156 µg/mL (≈ 0.169 µM) and 1.25 µg/mL (≈ 1.35 µM), respectively.

Usually IC50 stands for the concentration that inhibits the measured activity by half. With `[Br-].c1ccc2c(c1)-c1nccc3cc[n+](Cc4ccc5ccccc5c4)c-2c13`, the IC50 in the data set on Staphylococcus aureus [1] is 22 µg/mL; in the data set on Cryptococcus neoformans, 0.3 µg/mL; in data set [2], under 1.1 µg/mL; in [3] it was 21 µg/mL; in the data set on Staphylococcus aureus [4] it was 20 µg/mL; at DNA topoisomerase 1, 70.5 µM. Also, the concentration for half-maximal inhibition (IC50) in [7] was over 10 µg/mL; with Candida albicans, 0.67 µg/mL; with Plasmodium falciparum, 0.0195 µg/mL; in data set [9], under 1.1 µg/mL; in data set [10], 6 µg/mL; with Pseudomonas aeruginosa, 30 µg/mL. In addition, the values for the MIC80 (in the data set with Cryptococcus neoformans; with Candida albicans; in data set [8]) were 0.39 µg/mL, 0.78 µg/mL and 50 µg/mL, respectively. Moreover, the Ratio IC50 in data set [5] is 0.7. The Activity result in data set [6] is given as “Non-Toxic”.

For `FC(F)(F)c1ccc(C[n+]2ccc3ccnc4c3c2-c2ccccc2-4)cc1.[Br-]`, the IC50 with Cryptococcus neoformans was 0.57 µg/mL; in [2] it was 0.78 µg/mL; in [3], 30 µg/mL; in the data set with Staphylococcus aureus [4], 30 µg/mL; against DNA topoisomerase 1, 69.9 µM; in data set [7] it was 0.79 µg/mL. Further, the concentration for half-maximal inhibition (IC50) in the data set on Candida albicans was determined as 6.5 µg/mL; in the data set with Plasmodium falciparum, 0.0085 µg/mL; in data set [9], 0.08 µg/mL; in data set [10], 0.54 µg/mL; with Pseudomonas aeruginosa, 27 µg/mL. Also, the MIC80 worked out at 3.12 µg/mL against Cryptococcus neoformans, 12.5 µg/mL against Candida albicans and 50 µg/mL in data set [8]. The Ratio IC50 in [5] was determined as 0.97. Besides, the half-inhibitory concentration (IC50) at 48 h in data set [11] stood at 6.4 µg/mL.

Regarding `NC(=O)C[n+]1ccc2ccnc3c2c1-c1ccccc1-3.[Br-]`, the half-inhibitory concentration (IC50) in the data set on Cryptococcus neoformans was 30 µg/mL; in [2], 6.5 µg/mL; in the data set with Plasmodium falciparum, 0.09 µg/mL; in [9], over 10 µg/mL. Also, the MIC80 against Cryptococcus neoformans came to 50 µg/mL. Besides, the IC50 at 48 h in data set [11] was over 10 µg/mL.

As for `CC[n+]1c2c3c(nc(-c4ccccc4)cc3c3ccccc31)-c1ccccc1-2.[Br-]`, the IC50 in the data set with Staphylococcus aureus [1] is 2 µg/mL; with Cryptococcus neoformans, 0.17 µg/mL; in [2] it was 1.3 µg/mL; in [3], under 6 µg/mL; with Staphylococcus aureus [4], 2 µg/mL; at DNA topoisomerase 1, under 13.7 µM. Moreover, the IC50 was found to be 8 µg/mL in data set [7]; 0.04 µg/mL in the data set on Candida albicans; 4 µg/mL in data set [9]; 6.5 µg/mL in data set [10]; 2 µg/mL in the data set with Pseudomonas aeruginosa. In addition, the MIC80 against Cryptococcus neoformans stood at 0.39 µg/mL; with Candida albicans it was 0.098 µg/mL; in data set [8], 10 µg/mL. Also, in [11], the IC50 at 48 h is 7.8 µg/mL.

Take `COc1cccc2c1C(=O)c1c(O)c3c(c(O)c1C2=O)C[C@@](O)(C(=O)CO)C[C@@H]3O[C@H]1C[C@H](N)[C@H](O)[C@H](C)O1` [DOXORUBICIN]: the IC50 in [2] came to 1.11 µg/mL (≈ 2.04 µM); in data set [7], 1.35 µg/mL (≈ 2.48 µM); in [9] it was 1.3 µg/mL (≈ 2.39 µM); in data set [10], 1.59 µg/mL (≈ 2.93 µM). Besides, the IC50 at 48 h in data set [11] is over 10 µg/mL.

With `c1ccc2c(c1)-c1nccc3ccnc-2c13` [EUPOLAURIDINE], the IC50 is 4.8 µg/mL (≈ 23.5 µM) in the data set with Cryptococcus neoformans; 6.5 µg/mL (≈ 31.8 µM) in data set [3]; 20.6 µM at DNA topoisomerase 1; 5.25 µg/mL (≈ 25.7 µM) in the data set with Candida albicans; over 10 µg/mL in data set [9]; 5 µg/mL (≈ 24.5 µM) in the data set on Pseudomonas aeruginosa. Further, the MIC80 with Cryptococcus neoformans was determined as 25 µg/mL (≈ 122 µM); against Candida albicans, 12.5 µg/mL (≈ 61.2 µM); against Aspergillus fumigatus, 2 µg/mL (≈ 9.79 µM). For the same compound, the Ratio IC50 in [5] was 1.55. The IC50 at 48 h in data set [11] is over 10 µg/mL.
